According to ChEMBL document CHEMBL4390639, “Design, Synthesis, and Biological Evaluation of Novel Allosteric Protein Disulfide Isomerase Inhibitors” (J Med Chem, 2019):
Activity calls are given as the source filed them. The calls are words filed in the database; no cut-off is given here.

What was measured:
U-87 MG [1] = assay: Up regulation of KCNE4 gene expression in human U87MG cells at 16 uM incubated for 4 hrs followed by bromouridine addition during last 30 mins of incubation by TRIzol-reagent based Bru-Seq analysis relative to control; type: functional, U-87MG ATCC
Summary of the method: (§1)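 U87MG cells exposed to compound or DMSO vehicle for 4 h, with 2 mM bromouridine added for the final 30 min. Total RNA isolated with TRIzol; Bru-labelled nascent RNA captured on anti-BrdU antibody-conjugated magnetic beads and sequenced. Transcript abundance expressed as RPKM relative to DMSO. Experiment performed once.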

U-87 MG [2] = assay: Up regulation of FTH1 gene expression in human U87MG cells at 16 uM incubated for 4 hrs followed by bromouridine addition during last 30 mins of incubation by TRIzol-reagent based Bru-Seq analysis relative to control; type: functional, U-87MG ATCC; summary of the method: as §1
U-87 MG [3] = assay: Down regulation of H1F0 gene expression in human U87MG cells at 16 uM incubated for 4 hrs followed by bromouridine addition during last 30 mins of incubation by TRIzol-reagent based Bru-Seq analysis relative to control; type: functional, U-87MG ATCC
U-87 MG [4] = assay: Up regulation of HSPH1 gene expression in human U87MG cells at 16 uM incubated for 4 hrs followed by bromouridine addition during last 30 mins of incubation by TRIzol-reagent based Bru-Seq analysis relative to control; type: functional, U-87MG ATCC; summary of the method: as §1
U-87 MG [5] = assay: Down regulation of E2F1 gene expression in human U87MG cells at 16 uM incubated for 4 hrs followed by bromouridine addition during last 30 mins of incubation by TRIzol-reagent based Bru-Seq analysis; type: functional, cell-based; conditions: U-87MG ATCC
U-87 MG [6] = assay: Up regulation of AKR1C1 gene expression in human U87MG cells at 16 uM incubated for 4 hrs followed by bromouridine addition during last 30 mins of incubation by TRIzol-reagent based Bru-Seq analysis relative to control; type: functional, U-87MG ATCC; summary of the method: as §1
U-87 MG [7] = assay: Down regulation of AC022601.1 gene expression in human U87MG cells at 16 uM incubated for 4 hrs followed by bromouridine addition during last 30 mins of incubation by TRIzol-reagent based Bru-Seq analysis relative to control; type: functional, U-87MG ATCC
U-87 MG [8] = assay: Down regulation of C8orf4 gene expression in human U87MG cells at 16 uM incubated for 4 hrs followed by bromouridine addition during last 30 mins of incubation by TRIzol-reagent based Bru-Seq analysis relative to control; type: functional, U-87MG ATCC; summary of the method: as §1
U-87 MG [9] = assay: Down regulation of KCTD4 gene expression in human U87MG cells at 16 uM incubated for 4 hrs followed by bromouridine addition during last 30 mins of incubation by TRIzol-reagent based Bru-Seq analysis relative to control; type: functional, U-87MG ATCC
U-87 MG [10] = assay: Up regulation of AC087672.3 gene expression in human U87MG cells at 16 uM incubated for 4 hrs followed by bromouridine addition during last 30 mins of incubation by TRIzol-reagent based Bru-Seq analysis relative to control; type: functional, U-87MG ATCC; summary of the method: as §1
U-87 MG [11] = assay: Up regulation of BAG3 gene expression in human U87MG cells at 16 uM incubated for 4 hrs followed by bromouridine addition during last 30 mins of incubation by TRIzol-reagent based Bru-Seq analysis relative to control; type: functional, U-87MG ATCC; summary of the method: as §1
U-87 MG [12] = assay: Down regulation of IL1B gene expression in human U87MG cells at 16 uM incubated for 4 hrs followed by bromouridine addition during last 30 mins of incubation by TRIzol-reagent based Bru-Seq analysis relative to control; type: functional, U-87MG ATCC; summary of the method: as §1
A 172 = assay: Induction of morphological changes in human A172 cells assessed as membrane blebbing at 11 uM measured after 48 hrs by Giemsa-staining based microscopic analysis; type: functional, cell-based
U-87 MG [13] = assay: Down regulation of ANKRD36 gene expression in human U87MG cells at 10 uM incubated for 4 hrs followed by bromouridine addition during last 30 mins of incubation by TRIzol-reagent based Bru-Seq analysis relative to control; type: functional, U-87MG ATCC
U-87 MG [14] = assay: Up regulation of SESN2 gene expression in human U87MG cells at 10 uM incubated for 4 hrs followed by bromouridine addition during last 30 mins of incubation by TRIzol-reagent based Bru-Seq analysis relative to control; type: functional, U-87MG ATCC; summary of the method: as §1
U-87 MG [15] = assay: Up regulation of NGF gene expression in human U87MG cells at 10 uM incubated for 4 hrs followed by bromouridine addition during last 30 mins of incubation by TRIzol-reagent based Bru-Seq analysis relative to control; type: functional, U-87MG ATCC; summary of the method: as §1
U-87 MG [16] = assay: Down regulation of MAD2L1 gene expression in human U87MG cells at 10 uM incubated for 4 hrs followed by bromouridine addition during last 30 mins of incubation by TRIzol-reagent based Bru-Seq analysis relative to control; type: functional, U-87MG ATCC
Summary of the method: (§2)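 Nascent transcription (Bru-seq) in U87MG cells: treatment at 10 μM for 4 h, with 2 mM bromouridine added for the final 30 min. Total RNA isolated with TRIzol; Bru-labelled RNA captured using anti-BrdU antibody on magnetic beads, then sequenced. Transcript traces reported as RPKM compared with DMSO-treated cells. Single experiment.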

U-87 MG [17] = assay: Up regulation of SLC7A5 gene expression in human U87MG cells at 10 uM incubated for 4 hrs followed by bromouridine addition during last 30 mins of incubation by TRIzol-reagent based Bru-Seq analysis relative to control; type: functional, U-87MG ATCC
Summary of the method: (§3)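 U87MG cells treated 4 h with test compound (10 or 16 μM, as per line) or DMSO; 2 mM bromouridine added for final 30 min. Total RNA isolated with TRIzol, Bru-labelled nascent RNA captured with anti-BrdU antibody magnetic beads and sequenced; transcript abundance (RPKM) compared with DMSO control. Single experiment.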

U-87 MG [18] = assay: Down regulation of ANKRD36B gene expression in human U87MG cells at 10 uM incubated for 4 hrs followed by bromouridine addition during last 30 mins of incubation by TRIzol-reagent based Bru-Seq analysis relative to control; type: functional, U-87MG ATCC
U-87 MG [19] = assay: Up regulation of ATP6 V0D2 gene expression in human U87MG cells at 10 uM incubated for 4 hrs followed by bromouridine addition during last 30 mins of incubation by TRIzol-reagent based Bru-Seq analysis relative to control; type: functional, U-87MG ATCC; summary of the method: as §1
U-87 MG [20] = assay: Down regulation of E2F8 gene expression in human U87MG cells at 10 uM incubated for 4 hrs followed by bromouridine addition during last 30 mins of incubation by TRIzol-reagent based Bru-Seq analysis relative to control; type: functional, U-87MG ATCC
U-87 MG [21] = assay: Down regulation of SLITRK5 gene expression in human U87MG cells at 10 uM incubated for 4 hrs followed by bromouridine addition during last 30 mins of incubation by TRIzol-reagent based Bru-Seq analysis relative to control; type: functional, U-87MG ATCC; summary of the method: as §2
U-87 MG [22] = assay: Up regulation of TM4SF19-TCTEX1D2 gene expression in human U87MG cells at 10 uM incubated for 4 hrs followed by bromouridine addition during last 30 mins of incubation by TRIzol-reagent based Bru-Seq analysis relative to control; type: functional, U-87MG ATCC; summary of the method: as §3
U-87 MG [23] = assay: Down regulation of ST8SIA4 gene expression in human U87MG cells at 10 uM incubated for 4 hrs followed by bromouridine addition during last 30 mins of incubation by TRIzol-reagent based Bru-Seq analysis relative to control; type: functional, U-87MG ATCC; summary of the method: as §2
U-87 MG [24] = assay: Down regulation of FKBP7 gene expression in human U87MG cells at 10 uM incubated for 4 hrs followed by bromouridine addition during last 30 mins of incubation by TRIzol-reagent based Bru-Seq analysis relative to control; type: functional, U-87MG ATCC

COC(=O)c1cccc(/C=C/C(=O)c2cccc(O)c2)c1
fold change (FC) (U-87 MG [1]): 5.1 | fold change (FC) (U-87 MG [2]): 1.9 | fold change (FC) (U-87 MG [3]): 2.7 | fold change (FC) (U-87 MG [4]): 5 | Activity (U-87 MG [5]): Active | fold change (FC) (U-87 MG [6]): 8.1 | fold change (FC) (U-87 MG [7]): 2.7 | fold change (FC) (U-87 MG [8]): 4.7 | fold change (FC) (U-87 MG [9]): 3 | fold change (FC) (U-87 MG [10]): 3.8 | fold change (FC) (U-87 MG [11]): 1.9 | fold change (FC) (U-87 MG [12]): 5.5

CCCCCN(CCCCC)S(=O)(=O)c1ccc(C(=O)/C=C/c2cccc(O)c2)cc1
Activity (A 172): Active

CCCCCN(CCCCC)S(=O)(=O)c1ccc(C(=O)/C=C/c2cccc(C#N)c2)cc1
fold change (FC) (U-87 MG [13]): 2.4 | fold change (FC) (U-87 MG [14]): 26.9 | fold change (FC) (U-87 MG [15]): 10 | fold change (FC) (U-87 MG [16]): 2.4 | fold change (FC) (U-87 MG [17]): 16.8 | fold change (FC) (U-87 MG [18]): 2.8 | fold change (FC) (U-87 MG [19]): 11.9 | fold change (FC) (U-87 MG [20]): 2.4 | fold change (FC) (U-87 MG [21]): 3.6 | fold change (FC) (U-87 MG [22]): 8.7 | fold change (FC) (U-87 MG [23]): 3.1 | fold change (FC) (U-87 MG [24]): 2.4
